{
  "source": "ChEMBL document CHEMBL5705890",
  "about": "“Antitumor activity of an allosteric inhibitor of centromere-associated protein-E” (Proc Natl Acad Sci U S A, 2010)",
  "key": {"A673": {"tested_on": "A673", "experiment": "Anticancer activity against human A673 cells assessed as cell growth inhibition measured after 72 hrs by DAPI staining based analysis", "format": "functional", "how_it_was_run": "(§1)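 Cells were seeded and, after 24 h, DNA content was read as T0. Cells were then exposed to varying drug concentrations for a further 72 h (T72). Fixed cells were DAPI-stained and DNA content measured by automated imaging. T72 values were normalized to T0. GI50 is the concentration giving 50% growth inhibition between T0 and Ymax, obtained by curve fitting.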"}, "[1]": {"experiment": "Anticancer activity against human BC-2 cells assessed as cell growth inhibition measured after 72 hrs by DAPI staining based analysis", "format": "functional", "how_it_was_run": "as §1"}, "BE(2)-C": {"tested_on": "BE(2)-C", "experiment": "Anticancer activity against human BE2C cells assessed as cell growth inhibition measured after 72 hrs by DAPI staining based analysis", "format": "functional", "how_it_was_run": "as §1"}, "BHT-101": {"tested_on": "BHT-101", "experiment": "Anticancer activity against human BHT-101 cells assessed as cell growth inhibition measured after 72 hrs by DAPI staining based analysis", "format": "functional", "how_it_was_run": "(§2)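 Cells were seeded, and DNA content at 24 h after seeding (T0) was read by imaging of fixed, DAPI-stained cells. Cells were then exposed to a range of drug concentrations for a further 72 h (T72) and DNA content was read again. T72 values were normalized to T0, and GI50 was taken from curve fits as the concentration giving 50% growth inhibition relative to T0 and Ymax.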"}, "CHP-212": {"tested_on": "CHP-212", "experiment": "Anticancer activity against human CHP-212 cells assessed as cell growth inhibition measured after 72 hrs by DAPI staining based analysis", "format": "functional", "how_it_was_run": "as §2"}, "COLO 205": {"tested_on": "COLO 205", "experiment": "Anticancer activity against human COLO 205 cells assessed as cell growth inhibition measured after 72 hrs by DAPI staining based analysis", "format": "functional", "how_it_was_run": "as §2"}, "HN5": {"tested_on": "HN5", "experiment": "Anticancer activity against human HN5 cells assessed as cell growth inhibition measured after 72 hrs by DAPI staining based analysis", "format": "functional"}, "MIA PaCa-2": {"tested_on": "MIA PaCa-2", "experiment": "Anticancer activity against human MIA PaCa-2 cells assessed as cell growth inhibition measured after 72 hrs by DAPI staining based analysis", "format": "functional"}, "MV4-11": {"tested_on": "MV4-11", "experiment": "Anticancer activity against human MV4-11 cells assessed as cell growth inhibition measured after 72 hrs by DAPI staining based analysis", "format": "functional"}, "NCI-H146": {"tested_on": "NCI-H146", "experiment": "Anticancer activity against human NCI-H146 cells assessed as cell growth inhibition measured after 72 hrs by DAPI staining based analysis", "format": "functional"}, "NCI-H295R": {"tested_on": "NCI-H295R", "experiment": "Anticancer activity against human NCI-H295R cells assessed as cell growth inhibition measured after 72 hrs by DAPI staining based analysis", "format": "functional"}, "SF-268": {"tested_on": "SF-268", "experiment": "Anticancer activity against human SF-268 cells assessed as cell growth inhibition measured after 72 hrs by DAPI staining based analysis", "format": "functional"}, "SK-LMS-1 [2]": {"tested_on": "SK-LMS-1", "experiment": "Anticancer activity against human SK-LMS-1 cells assessed as cell growth inhibition measured after 72 hrs by DAPI staining based analysis", "format": "functional"}, "[3]": {"experiment": "Anticancer activity against human SKO-007 cells assessed as cell growth inhibition measured after 72 hrs by DAPI staining based analysis", "format": "functional"}, "SW480": {"tested_on": "SW480", "experiment": "Anticancer activity against human SW480 cells assessed as cell growth inhibition measured after 72 hrs by DAPI staining based analysis", "format": "functional"}, "SW-620": {"tested_on": "SW-620", "experiment": "Anticancer activity against human SW620 cells assessed as cell growth inhibition measured after 72 hrs by DAPI staining based analysis", "format": "functional"}, "T47D": {"tested_on": "T47D", "experiment": "Anticancer activity against human T47D cells assessed as cell growth inhibition measured after 72 hrs by DAPI staining based analysis", "format": "functional"}, "A101D": {"tested_on": "A101D", "experiment": "Anticancer activity against human A101D cells assessed as cell doubling measured for 72 hrs by DAPI staining based analysis", "format": "functional"}, "CHL-1": {"tested_on": "CHL-1", "experiment": "Anticancer activity against human CHL-1 cells assessed as cell doubling measured for 72 hrs by DAPI staining based analysis", "format": "functional"}, "DoTc2-4510": {"tested_on": "DoTc2-4510", "experiment": "Anticancer activity against human DoTc2-4510 cells assessed as cell doubling measured for 72 hrs by DAPI staining based analysis", "format": "functional"}, "HCT-8": {"tested_on": "HCT-8", "experiment": "Anticancer activity against human HCT-8 cells assessed as cell doubling measured for 72 hrs by DAPI staining based analysis", "format": "functional"}, "HeLa": {"tested_on": "HeLa", "experiment": "Anticancer activity against human HeLa cells assessed as cell doubling measured for 72 hrs by DAPI staining based analysis", "format": "functional"}, "HMCB cell line": {"tested_on": "HMCB cell line", "experiment": "Anticancer activity against human HMCB cells assessed as cell doubling measured for 72 hrs by DAPI staining based analysis", "format": "functional"}, "HT-3": {"tested_on": "HT-3", "experiment": "Anticancer activity against human HT-3 cells assessed as cell doubling measured for 72 hrs by DAPI staining based analysis", "format": "functional"}, "LOX IMVI": {"tested_on": "LOX IMVI", "experiment": "Anticancer activity against human LOX IMVI cells assessed as cell doubling measured for 72 hrs by DAPI staining based analysis", "format": "functional"}, "MDA-MB-468": {"tested_on": "MDA-MB-468", "experiment": "Anticancer activity against human MDA-MB-468 cells assessed as cell doubling measured for 72 hrs by DAPI staining based analysis", "format": "functional"}, "NCI-H2171": {"tested_on": "NCI-H2171", "experiment": "Anticancer activity against human NCI-H2171 cells assessed as cell doubling measured for 72 hrs by DAPI staining based analysis", "format": "functional"}, "NCI-H520": {"tested_on": "NCI-H520", "experiment": "Anticancer activity against human NCI-H520 cells assessed as cell doubling measured for 72 hrs by DAPI staining based analysis", "format": "functional"}, "NCI-H526": {"tested_on": "NCI-H526", "experiment": "Anticancer activity against human NCI-H526 cells assessed as cell doubling measured for 72 hrs by DAPI staining based analysis", "format": "functional"}, "RPMI-8226": {"tested_on": "RPMI-8226", "experiment": "Anticancer activity against human RPMI-8226 cells assessed as cell doubling measured for 72 hrs by DAPI staining based analysis", "format": "functional"}, "RXF 393": {"tested_on": "RXF 393", "experiment": "Anticancer activity against human RXF 393 cells assessed as cell doubling measured for 72 hrs by DAPI staining based analysis", "format": "functional"}, "SK-LMS-1 [4]": {"tested_on": "SK-LMS-1", "experiment": "Anticancer activity against human SK-LMS-1 cells assessed as cell doubling measured for 72 hrs by DAPI staining based analysis", "format": "functional"}, "ST486": {"tested_on": "ST486", "experiment": "Anticancer activity against human ST486 cells assessed as cell doubling measured for 72 hrs by DAPI staining based analysis", "format": "functional"}, "SW1088": {"tested_on": "SW1088", "experiment": "Anticancer activity against human SW1088 cells assessed as cell doubling measured for 72 hrs by DAPI staining based analysis", "format": "functional"}, "SW780": {"tested_on": "SW780", "experiment": "Anticancer activity against human SW780 cells assessed as cell doubling measured for 72 hrs by DAPI staining based analysis", "format": "functional"}, "SW837": {"tested_on": "SW837", "experiment": "Anticancer activity against human SW837 cells assessed as cell doubling measured for 72 hrs by DAPI staining based analysis", "format": "functional"}, "HT-29": {"tested_on": "HT-29", "experiment": "Antitumor activity against human HT-29 cells in xenograft model assessed as difference between median time to endpoint time of treated versus control group at 125 mg/kg", "format": "functional"}, "A549": {"tested_on": "A549", "experiment": "Antitumor activity against human A549 cells in xenograft model assessed as difference between median time to endpoint time of treated versus control group at 62.5 mg/kg", "format": "functional"}, "[5]": {"experiment": "Antitumor activity against human MV-522 cells in xenograft model assessed as difference between median time to endpoint time of treated versus control group at 125 mg/kg", "format": "functional"}, "NCI-H1299": {"tested_on": "NCI-H1299", "experiment": "Antitumor activity against human NCI-H1299 cells in xenograft model assessed as tumor growth delay at 62.5 mg/kg relative to control", "format": "functional"}, "[6]": {"experiment": "Toxicity in mouse xenografted with human COLO 205 cells at 500 mg/kg, ip administered three doses daily on 2 consecutive weeks", "format": "organism-based", "conditions": "in vivo, 336 h, time 2 weeks"}},
  "data": [
    {"smiles": "CC(C)Oc1ccc(C(=O)N[C@H](CNC(=O)CN(C)C)Cc2ccc(-c3cn4cccc([C@H](C)O)c4n3)cc2)cc1Cl", "note": "[GSK-923295A]", "values": [
      {"measurement": "GI50", "setting": "A673", "result": 23, "unit": "nM"},
      {"measurement": "GI50", "setting": "[1]", "result": 45, "unit": "nM"},
      {"measurement": "GI50", "setting": "BE(2)-C", "result": 93, "unit": "nM"},
      {"measurement": "GI50", "setting": "BHT-101", "result": 100, "unit": "nM"},
      {"measurement": "GI50", "setting": "CHP-212", "result": 34, "unit": "nM"},
      {"measurement": "GI50", "setting": "COLO 205", "result": 25, "unit": "nM"},
      {"measurement": "GI50", "setting": "HN5", "result": 118, "unit": "nM"},
      {"measurement": "GI50", "setting": "MIA PaCa-2", "result": 23, "unit": "nM"},
      {"measurement": "GI50", "setting": "MV4-11", "result": 29, "unit": "nM"},
      {"measurement": "GI50", "setting": "NCI-H146", "result": 5.23, "unit": "µM"},
      {"measurement": "GI50", "setting": "NCI-H295R", "result": 298, "unit": "nM"},
      {"measurement": "GI50", "setting": "SF-268", "result": 26, "unit": "nM"},
      {"measurement": "GI50", "setting": "SK-LMS-1 [2]", "result": 30, "unit": "nM"},
      {"measurement": "GI50", "setting": "[3]", "result": 60, "unit": "nM"},
      {"measurement": "GI50", "setting": "SW480", "result": 33, "unit": "nM"},
      {"measurement": "GI50", "setting": "SW-620", "result": 47, "unit": "nM"},
      {"measurement": "GI50", "setting": "T47D", "result": 29, "unit": "nM"},
      {"measurement": "Activity", "setting": "A101D", "result": 1.36},
      {"measurement": "Activity", "setting": "CHL-1", "result": 3.27},
      {"measurement": "Activity", "setting": "DoTc2-4510", "result": 2.17},
      {"measurement": "Activity", "setting": "HCT-8", "result": 4.26},
      {"measurement": "Activity", "setting": "HeLa", "result": 2.83},
      {"measurement": "Activity", "setting": "HMCB cell line", "result": 2.92},
      {"measurement": "Activity", "setting": "HT-3", "result": 1.95},
      {"measurement": "Activity", "setting": "LOX IMVI", "result": 2.32},
      {"measurement": "Activity", "setting": "MDA-MB-468", "result": 2.05},
      {"measurement": "Activity", "setting": "NCI-H2171", "result": 1.39},
      {"measurement": "Activity", "setting": "NCI-H520", "result": 2.15},
      {"measurement": "Activity", "setting": "NCI-H526", "result": 1.49},
      {"measurement": "Activity", "setting": "RPMI-8226", "result": 1.96},
      {"measurement": "Activity", "setting": "RXF 393", "result": 1.2},
      {"measurement": "Activity", "setting": "SK-LMS-1 [4]", "result": 2.84},
      {"measurement": "Activity", "setting": "ST486", "result": 2.46},
      {"measurement": "Activity", "setting": "SW1088", "result": 2.55},
      {"measurement": "Activity", "setting": "SW780", "result": 2.73},
      {"measurement": "Activity", "setting": "SW837", "result": 1.74},
      {"measurement": "Time", "setting": "HT-29", "result": 18, "unit": "days"},
      {"measurement": "Time", "setting": "A549", "result": 3.7, "unit": "days"},
      {"measurement": "Time", "setting": "[5]", "result": 26.3, "unit": "days"},
      {"measurement": "Activity", "setting": "NCI-H1299", "result": 15, "unit": "%"},
      {"measurement": "Activity", "setting": "[6]", "result": "Non-Toxic"}
    ]}
  ]
}
